# Measured values reported in publication PMC10582670 (Clinical and Translational Science, 2023).
# Where “and” joins values, the source holds several entries; their conditions need not be identical. Identical values can stand only once.
# System: healthy volunteers
# Test: Safety and tolerability
# Type: in vivo, human
# Method in brief: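 Healthy volunteers aged 18–55 y, BMI 18–30 kg/m², randomised double-blind 8:2 to once-daily oral drug or placebo for up to 14 days, with follow-up visits on days 21 and 42. Treatment-emergent AEs coded with MedDRA 23.1 and graded with the WHO toxicity scale, alongside ECGs, laboratory tests and vital signs. The safety population was all subjects receiving at least one dose.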
compound,measurement,setting,value
O=C(c1nc2n(n1)[C@H](c1ccccc1)C[C@@H]2F)C1CC1 [GDC‐8264],No. of TEAEs,"MAD 50 mg q.d., n = 5",10
same,No. of deaths,"MAD 50 mg q.d., n = 5",0 no. of subjects (%)
same,No. of subjects with at least one Related TEAE,"MAD 50 mg q.d., n = 5",3 (60.0) no. of subjects (%)
same,No. of subjects with at least one Serious TEAE,"MAD 50 mg q.d., n = 5",0 no. of subjects (%)
same,No. of subjects with at least one TEAE,"MAD 50 mg q.d., n = 5",3 (60.0) no. of subjects (%)
same,No. of subjects withdrawn from study due to a TEAE,"MAD 50 mg q.d., n = 5",0 no. of subjects (%)
same,TEAE Abdominal pain,"MAD 50 mg q.d., n = 5",0 no. of subjects (%)
same,TEAE Back pain,"MAD 50 mg q.d., n = 5",0 no. of subjects (%)
same,TEAE Catheter site pain,"MAD 50 mg q.d., n = 5",0 no. of subjects (%)
same,TEAE Dermatitis contact,"MAD 50 mg q.d., n = 5",0 no. of subjects (%)
same,TEAE Diarrhea,"MAD 50 mg q.d., n = 5",1 (20.0) no. of subjects (%)
same,TEAE Dizziness,"MAD 50 mg q.d., n = 5",0 no. of subjects (%)
same,TEAE Dyspepsia,"MAD 50 mg q.d., n = 5",1 (20.0) no. of subjects (%)
same,TEAE Gastrointestinal sounds abnormal,"MAD 50 mg q.d., n = 5",0 no. of subjects (%)
same,TEAE Gingivitis,"MAD 50 mg q.d., n = 5",0 no. of subjects (%)
same,TEAE Headache,"MAD 50 mg q.d., n = 5",0 no. of subjects (%)
same,TEAE Medical device site dermatitis,"MAD 50 mg q.d., n = 5",0 no. of subjects (%)
same,TEAE Myalgia,"MAD 50 mg q.d., n = 5",0 no. of subjects (%)
same,TEAE Nausea,"MAD 50 mg q.d., n = 5",0 no. of subjects (%)
same,TEAE Presyncope,"MAD 50 mg q.d., n = 5",0 no. of subjects (%)
same,TEAE Somnolence,"MAD 50 mg q.d., n = 5",0 no. of subjects (%)
same,No. of TEAEs,"MAD 100 mg q.d., n = 7",32
same,No. of deaths,"MAD 100 mg q.d., n = 7",0 no. of subjects (%)
same,No. of subjects with at least one Related TEAE,"MAD 100 mg q.d., n = 7",5 (71.4) no. of subjects (%)
same,No. of subjects with at least one Serious TEAE,"MAD 100 mg q.d., n = 7",0 no. of subjects (%)
same,No. of subjects with at least one TEAE,"MAD 100 mg q.d., n = 7",7 (100) no. of subjects (%)
same,No. of subjects withdrawn from study due to a TEAE,"MAD 100 mg q.d., n = 7",0 no. of subjects (%)
same,TEAE Abdominal pain,"MAD 100 mg q.d., n = 7",2 (28.6) no. of subjects (%)
same,TEAE Back pain,"MAD 100 mg q.d., n = 7",0 no. of subjects (%)
same,TEAE Catheter site pain,"MAD 100 mg q.d., n = 7",2 (28.6) no. of subjects (%)
same,TEAE Dermatitis contact,"MAD 100 mg q.d., n = 7",1 (14.3) no. of subjects (%)
same,TEAE Diarrhea,"MAD 100 mg q.d., n = 7",2 (28.6) no. of subjects (%)
same,TEAE Dizziness,"MAD 100 mg q.d., n = 7",2 (28.6) no. of subjects (%)
same,TEAE Dyspepsia,"MAD 100 mg q.d., n = 7",0 no. of subjects (%)
same,TEAE Gastrointestinal sounds abnormal,"MAD 100 mg q.d., n = 7",1 (14.3) no. of subjects (%)
same,TEAE Gingivitis,"MAD 100 mg q.d., n = 7",2 (28.6) no. of subjects (%)
same,TEAE Headache,"MAD 100 mg q.d., n = 7",2 (28.6) no. of subjects (%)
same,TEAE Medical device site dermatitis,"MAD 100 mg q.d., n = 7",0 no. of subjects (%)
same,TEAE Myalgia,"MAD 100 mg q.d., n = 7",0 no. of subjects (%)
same,TEAE Nausea,"MAD 100 mg q.d., n = 7",1 (14.3) no. of subjects (%)
same,TEAE Presyncope,"MAD 100 mg q.d., n = 7",1 (14.3) no. of subjects (%)
same,TEAE Somnolence,"MAD 100 mg q.d., n = 7",3 (42.9) no. of subjects (%)
same,No. of TEAEs,"MAD All GDC-8264, n = 12",42
same,No. of deaths,"MAD All GDC-8264, n = 12",0 no. of subjects (%)
same,No. of subjects with at least one Related TEAE,"MAD All GDC-8264, n = 12",8 (66.7) no. of subjects (%)
same,No. of subjects with at least one Serious TEAE,"MAD All GDC-8264, n = 12",0 no. of subjects (%)
same,No. of subjects with at least one TEAE,"MAD All GDC-8264, n = 12",10 no. of subjects (%) and 10 (83.3) no. of subjects (%)
same,No. of subjects withdrawn from study due to a TEAE,"MAD All GDC-8264, n = 12",0 no. of subjects (%)
same,TEAE Abdominal pain,"MAD All GDC-8264, n = 12",2 (16.7) no. of subjects (%)
same,TEAE Back pain,"MAD All GDC-8264, n = 12",0 no. of subjects (%)
same,TEAE Catheter site pain,"MAD All GDC-8264, n = 12",2 (16.7) no. of subjects (%)
same,TEAE Dermatitis contact,"MAD All GDC-8264, n = 12",1 (8.3) no. of subjects (%)
same,TEAE Diarrhea,"MAD All GDC-8264, n = 12",3 (25.0) no. of subjects (%)
same,TEAE Dizziness,"MAD All GDC-8264, n = 12",2 (16.7) no. of subjects (%)
same,TEAE Dyspepsia,"MAD All GDC-8264, n = 12",1 (8.3) no. of subjects (%)
same,TEAE Gastrointestinal sounds abnormal,"MAD All GDC-8264, n = 12",1 (8.3) no. of subjects (%)
same,TEAE Gingivitis,"MAD All GDC-8264, n = 12",2 (16.7) no. of subjects (%)
same,TEAE Headache,"MAD All GDC-8264, n = 12",2 (16.7) no. of subjects (%)
same,TEAE Medical device site dermatitis,"MAD All GDC-8264, n = 12",0 no. of subjects (%)
same,TEAE Myalgia,"MAD All GDC-8264, n = 12",0 no. of subjects (%)
same,TEAE Nausea,"MAD All GDC-8264, n = 12",1 (8.3) no. of subjects (%)
same,TEAE Presyncope,"MAD All GDC-8264, n = 12",1 (8.3) no. of subjects (%)
same,TEAE Somnolence,"MAD All GDC-8264, n = 12",3 (25.0) no. of subjects (%)
same,No. of TEAEs,"SAD (fasted) 5 mg, n = 6",6
same,No. of deaths,"SAD (fasted) 5 mg, n = 6",0 no. of subjects (%)
same,No. of subjects with at least one Related TEAE,"SAD (fasted) 5 mg, n = 6",0 no. of subjects (%)
same,No. of subjects with at least one Serious TEAE,"SAD (fasted) 5 mg, n = 6",0 no. of subjects (%)
same,No. of subjects with at least one TEAE,"SAD (fasted) 5 mg, n = 6",5 (83.3) no. of subjects (%)
same,No. of subjects withdrawn from study due to a TEAE,"SAD (fasted) 5 mg, n = 6",0 no. of subjects (%)
same,TEAE Abdominal pain,"SAD (fasted) 5 mg, n = 6",1 (16.7) no. of subjects (%)
same,TEAE Back pain,"SAD (fasted) 5 mg, n = 6",0 no. of subjects (%)
same,TEAE Catheter site pain,"SAD (fasted) 5 mg, n = 6",1 (16.7) no. of subjects (%)
same,TEAE Dermatitis contact,"SAD (fasted) 5 mg, n = 6",1 (16.7) no. of subjects (%)
same,TEAE Diarrhea,"SAD (fasted) 5 mg, n = 6",0 no. of subjects (%)
same,TEAE Dizziness,"SAD (fasted) 5 mg, n = 6",0 no. of subjects (%)
same,TEAE Dyspepsia,"SAD (fasted) 5 mg, n = 6",1 (16.7) no. of subjects (%)
same,TEAE Gastrointestinal sounds abnormal,"SAD (fasted) 5 mg, n = 6",0 no. of subjects (%)
same,TEAE Gingivitis,"SAD (fasted) 5 mg, n = 6",0 no. of subjects (%)
same,TEAE Headache,"SAD (fasted) 5 mg, n = 6",1 (16.7) no. of subjects (%)
same,TEAE Medical device site dermatitis,"SAD (fasted) 5 mg, n = 6",0 no. of subjects (%)
same,TEAE Myalgia,"SAD (fasted) 5 mg, n = 6",0 no. of subjects (%)
same,TEAE Nausea,"SAD (fasted) 5 mg, n = 6",0 no. of subjects (%)
same,TEAE Presyncope,"SAD (fasted) 5 mg, n = 6",0 no. of subjects (%)
same,TEAE Somnolence,"SAD (fasted) 5 mg, n = 6",0 no. of subjects (%)
same,No. of TEAEs,"SAD (fasted) 25 mg, n = 6",6
same,No. of deaths,"SAD (fasted) 25 mg, n = 6",0 no. of subjects (%)
same,No. of subjects with at least one Related TEAE,"SAD (fasted) 25 mg, n = 6",0 no. of subjects (%)
same,No. of subjects with at least one Serious TEAE,"SAD (fasted) 25 mg, n = 6",0 no. of subjects (%)
same,No. of subjects with at least one TEAE,"SAD (fasted) 25 mg, n = 6",4 (66.7) no. of subjects (%)
same,No. of subjects withdrawn from study due to a TEAE,"SAD (fasted) 25 mg, n = 6",0 no. of subjects (%)
same,TEAE Abdominal pain,"SAD (fasted) 25 mg, n = 6",1 (16.7) no. of subjects (%)
same,TEAE Back pain,"SAD (fasted) 25 mg, n = 6",0 no. of subjects (%)
same,TEAE Catheter site pain,"SAD (fasted) 25 mg, n = 6",0 no. of subjects (%)
same,TEAE Dermatitis contact,"SAD (fasted) 25 mg, n = 6",0 no. of subjects (%)
same,TEAE Diarrhea,"SAD (fasted) 25 mg, n = 6",0 no. of subjects (%)
same,TEAE Dizziness,"SAD (fasted) 25 mg, n = 6",0 no. of subjects (%)
same,TEAE Dyspepsia,"SAD (fasted) 25 mg, n = 6",0 no. of subjects (%)
same,TEAE Gastrointestinal sounds abnormal,"SAD (fasted) 25 mg, n = 6",0 no. of subjects (%)
same,TEAE Gingivitis,"SAD (fasted) 25 mg, n = 6",0 no. of subjects (%)
same,TEAE Headache,"SAD (fasted) 25 mg, n = 6",2 (33.3) no. of subjects (%)
same,TEAE Medical device site dermatitis,"SAD (fasted) 25 mg, n = 6",0 no. of subjects (%)
same,TEAE Myalgia,"SAD (fasted) 25 mg, n = 6",0 no. of subjects (%)
same,TEAE Nausea,"SAD (fasted) 25 mg, n = 6",0 no. of subjects (%)
same,TEAE Presyncope,"SAD (fasted) 25 mg, n = 6",1 (16.7) no. of subjects (%)
same,TEAE Somnolence,"SAD (fasted) 25 mg, n = 6",0 no. of subjects (%)
